According to ChEMBL document CHEMBL4308899, “Design, synthesis and QSAR study of 2'-hydroxy-4'-alkoxy chalcone derivatives that exert cytotoxic activity by the mitochondrial apoptotic pathway” (Bioorg Med Chem, 2019):
Activity calls are given as the source filed them. No cut-off for these calls is given here.

Columns and labels:
PC-3 [1] = test: Cell cycle arrest in human PC3 cells assessed as accumulation at G1 phase at 8.2 uM after 48 hrs by RNAse/propidium iodide staining-based flow cytometric analysis (reference value: 55.6%); format: functional
BJ = test: Cytotoxicity against human BJ cells after 48 hrs by CellTiter 96 AQueous one solution cell proliferation assay; format: cell-based
PC-3 [2] = test: Induction of apoptosis in human PC3 cells assessed as upregulation of Bax mRNA expression after 48 hrs by RT-PCR analysis; format: functional, cell-based
In short: (§1)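 PC3 cells (1.25×10^5) were treated 48 h, then RNA was isolated. Bcl-2 and Bax mRNA were measured by RT-PCR with GAPDH as internal control.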

PC-3 [3] = test: Induction of apoptosis in human PC3 cells assessed as formation of apoptotic bodies at IC50 after 48 hrs by acridine orange/ethidium bromide staining-based epifluorescence microscopic analysis; format: functional, cell-based
MCF7 = test: Antiproliferative activity against human MCF7 cells after 48 hrs by CellTiter 96 AQueous one solution cell proliferation assay; format: functional, cell-based; conditions: MCF7, 48 h
In short: (§2)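 Cells plated at 8000/well; test agents dissolved in DMSO and tested at 80, 8, 0.8, 0.08 and 0.008 μg/mL for 48 h at 37°C, 5% CO2. PC3 and CaSki were grown in RPMI-1640, MCF7 in Eagle's MEM, with 10% FBS and 2 mM glutamine. Podophyllotoxin served as positive control. Viability read by MTS-type reagent absorbance at 450 nm. Triplicates in three independent experiments; IC50 by regression.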

PC-3 [4] = test: Cell cycle arrest in human PC3 cells assessed as accumulation at sub-G1 phase at 8.2 uM after 48 hrs by RNAse/propidium iodide staining-based flow cytometric analysis (reference value: 0.00%); format: functional
PC-3 [5] = test: Cell cycle arrest in human PC3 cells assessed as accumulation at S phase at 8.2 uM after 48 hrs by RNAse/propidium iodide staining-based flow cytometric analysis (reference value: 19.7%); format: functional
PC-3 [6] = test: Induction of apoptosis in human PC3 cells assessed as increase in caspase 3/7 activity by Caspase 3/7-Glo luminescence assay; format: functional, cell-based
In short: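 PC3 cells (8000) were treated, and caspase-3/7 activity was then read by Caspase-Glo 3/7 luminescence. Results are relative luminescence units versus untreated control; paclitaxel was included as a comparator.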

PC-3 [7] = test: Antiproliferative activity against human PC3 cells after 48 hrs by CellTiter 96 AQueous one solution cell proliferation assay; format: functional, cell-based; conditions: PC-3, 48 h; in short: as §2
PC-3 [8] = test: Induction of apoptosis in human PC3 cells assessed as down regulation of Bcl2 mRNA expression after 48 hrs by RT-PCR analysis; format: functional, cell-based; in short: as §1
PC-3 [9] = test: Induction of apoptosis in human PC3 cells assessed as plasma membrane blebbing at IC50 after 48 hrs by acridine orange/ethidium bromide staining-based epifluorescence microscopic analysis; format: functional, cell-based
PC-3 [10] = test: Cell cycle arrest in human PC3 cells assessed as accumulation at G2/M phase at 8.2 uM after 48 hrs by RNAse/propidium iodide staining-based flow cytometric analysis (reference value: 24.9%); format: functional
PC-3 [11] = test: Induction of apoptosis in human PC3 cells assessed as chromatin condensation at IC50 after 48 hrs by acridine orange/ethidium bromide staining-based epifluorescence microscopic analysis; format: functional, cell-based
Ca-Ski = test: Antiproliferative activity against human CaSki cells after 48 hrs by CellTiter 96 AQueous one solution cell proliferation assay; format: functional, cell-based; in short: as §2
[12] = Antiproliferative activity against human HF6 cells after 48 hrs by CellTiter 96 AQueous one solution cell proliferation assay; format: functional, cell-based
PC-3 [13] = test: Antiproliferative activity against human PC3 cells after 72 hrs by CyQuant dye-based assay; format: functional, cell-based; conditions: PC-3, 72 h
PC-3 [14] = test: Cell cycle arrest in human PC3 cells assessed as accumulation at S phase at 0.12 uM after 48 hrs by RNAse/propidium iodide staining-based flow cytometric analysis (reference value: 19.7%); format: functional
PC-3 [15] = test: Induction of apoptosis in human PC3 cells assessed as chromatin condensation at 0.005 uM after 48 hrs by acridine orange/ethidium bromide staining-based epifluorescence microscopic analysis; format: functional, cell-based
In short: (§3)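 PC3 cells, 25000 per well in 24-well plates, treated 48 h; H2O2 30 min served as apoptosis control, boiling at 95°C for 10 sec as necrosis control. Cells then exposed to acridine orange/ethidium bromide (100 μg/mL each) and examined by fluorescence microscopy. Scored by nuclear morphology: chromatin condensation, orange condensed chromatin (late apoptosis), apoptotic bodies.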

PC-3 [16] = test: Induction of apoptosis in human PC3 cells assessed as formation of apoptotic bodies at 0.005 uM after 48 hrs by acridine orange/ethidium bromide staining-based epifluorescence microscopic analysis; format: functional, cell-based; in short: as §3
PC-3 [17] = test: Cell cycle arrest in human PC3 cells assessed as accumulation at G2/M phase at 0.12 uM after 48 hrs by RNAse/propidium iodide staining-based flow cytometric analysis (reference value: 24.9%); format: functional
PC-3 [18] = test: Cell cycle arrest in human PC3 cells assessed as accumulation at G1 phase at 0.12 uM after 48 hrs by RNAse/propidium iodide staining-based flow cytometric analysis (reference value: 55.6%); format: functional
PC-3 [19] = test: Induction of apoptosis in human PC3 cells assessed as plasma membrane blebbing at 0.005 uM after 48 hrs by acridine orange/ethidium bromide staining-based epifluorescence microscopic analysis; format: functional, cell-based; in short: as §3
PC-3 [20] = test: Cell cycle arrest in human PC3 cells assessed as accumulation at sub-G1 phase at 0.12 uM after 48 hrs by RNAse/propidium iodide staining-based flow cytometric analysis (reference value: 0.00%); format: functional
PC-3 [21] = test: Cell cycle arrest in human PC3 cells assessed as accumulation at G2/M phase at 13.75 uM after 48 hrs by RNAse/propidium iodide staining-based flow cytometric analysis (reference value: 24.9%); format: functional
PC-3 [22] = test: Cell cycle arrest in human PC3 cells assessed as accumulation at sub-G1 phase at 13.75 uM after 48 hrs by RNAse/propidium iodide staining-based flow cytometric analysis (reference value: 0.00%); format: functional
PC-3 [23] = test: Cell cycle arrest in human PC3 cells assessed as accumulation at G1 phase at 13.75 uM after 48 hrs by RNAse/propidium iodide staining-based flow cytometric analysis (reference value: 55.6%); format: functional
PC-3 [24] = test: Cell cycle arrest in human PC3 cells assessed as accumulation at S phase at 13.75 uM after 48 hrs by RNAse/propidium iodide staining-based flow cytometric analysis (reference value: 19.7%); format: functional
PC-3 [25] = test: Cell cycle arrest in human PC3 cells assessed as accumulation at G1 phase at 11.81 uM after 48 hrs by RNAse/propidium iodide staining-based flow cytometric analysis (reference value: 55.6%); format: functional
PC-3 [26] = test: Cell cycle arrest in human PC3 cells assessed as accumulation at S phase at 11.81 uM after 48 hrs by RNAse/propidium iodide staining-based flow cytometric analysis (reference value: 19.7%); format: functional
PC-3 [27] = test: Cell cycle arrest in human PC3 cells assessed as accumulation at G2/M phase at 11.81 uM after 48 hrs by RNAse/propidium iodide staining-based flow cytometric analysis (reference value: 24.9%); format: functional
PC-3 [28] = test: Cell cycle arrest in human PC3 cells assessed as accumulation at sub-G1 phase at 11.81 uM after 48 hrs by RNAse/propidium iodide staining-based flow cytometric analysis (reference value: 0.00%); format: functional

Row | Compound | IC50 (BJ) [µM] | IC50 (MCF7) [µM] | IC50 (PC-3 [7]) [µM] | IC50 (Ca-Ski) [µM] | IC50 [12] [µM] | further results
1 | CCOc1ccc(C(=O)/C=C/c2ccccc2)c(O)c1 | 208 | > 50 | 8.2 |  |  | Activity (PC-3 [1]): 24.3%; Activity (PC-3 [2]): Active; Activity (PC-3 [3]): Active; Activity (PC-3 [4]): 17.9%; Activity (PC-3 [5]): 7.69%; Activity (PC-3 [6]): Active; Activity (PC-3 [8]): Active; Activity (PC-3 [9]): Active; Activity (PC-3 [10]): 50.1%; Activity (PC-3 [11]): Active
2 | COc1cc(O)c(C(=O)/C=C/c2ccccc2)cc1I |  | > 50 | > 50 | > 50 | > 50 | 
3 | O=C(/C=C/c1ccccc1O)c1ccccc1O |  |  |  |  |  | IC50 (PC-3 [13]): 10.3 µM
4 | COc1ccc(C(=O)/C=C/c2ccccc2)c(O)c1Br |  | > 50 | 47.8 | > 50 | > 50 | 
5 | CC(=O)Oc1ccc(C(=O)/C=C/c2ccccc2)c(O)c1 | 21.3 | > 50 | 10 | > 50 | > 50 | 
6 | O=C(/C=C/c1ccccc1)c1ccc(OCc2ccccc2)cc1O |  | > 50 | 34.7 | > 50 |  | 
7 | COc1ccc(C(=O)/C=C/c2ccccc2)c(O)c1I |  | > 50 | 34 | > 50 | > 50 | 
8 | COc1cc([C@@H]2c3cc4c(cc3[C@H](O)[C@H]3COC(=O)[C@H]23)OCO4)cc(OC)c1OC [PODOFILOX] | 5 | 0.28 | 0.12 | 0.3 | 0.0369 | Activity (PC-3 [14]): 9.82%; Activity (PC-3 [15]): Active; Activity (PC-3 [16]): Active; Activity (PC-3 [17]): 47%; Activity (PC-3 [18]): 8.31%; Activity (PC-3 [19]): Active; Activity (PC-3 [20]): 35.6%
9 | O=C(/C=C/c1ccccc1)c1ccc(O)cc1O [2',4'-DIHYDROXYCHALCONE] | 262 | > 50 | 13.8 |  |  | Activity (PC-3 [2]): Active; Activity (PC-3 [21]): 40.8%; Activity (PC-3 [3]): Active; Activity (PC-3 [22]): 16.3%; Activity (PC-3 [6]): Active; Activity (PC-3 [23]): 32.2%; Activity (PC-3 [8]): Active; Activity (PC-3 [24]): 10.7%; Activity (PC-3 [9]): Active; Activity (PC-3 [11]): Active
10 | COc1ccc(C(=O)/C=C/c2ccccc2)c(O)c1 | 239 | > 50 | 11.8 |  | > 50 | Activity (PC-3 [2]): Active; Activity (PC-3 [3]): Active; Activity (PC-3 [25]): 46.8%; Activity (PC-3 [26]): 16%; Activity (PC-3 [6]): Active; Activity (PC-3 [27]): 27.1%; Activity (PC-3 [8]): Active; Activity (PC-3 [9]): Active; Activity (PC-3 [28]): 13.6%; Activity (PC-3 [11]): Active
11 | COc1cc(O)c(C(=O)/C=C/c2ccccc2)cc1Br |  | > 50 | > 50 | > 50 | 38.9 | 
12 | COc1ccc(C(=O)CCc2ccccc2)c(O)c1 |  | > 50 | > 50 | > 50 | > 50 | 
13 | CCCOc1ccc(C(=O)/C=C/c2ccccc2)c(O)c1 | 16 | > 50 | 8.08 | > 50 |  | 
